An excerpt weighted towards active compounds, which were near 2.1% of everything screened.
APJ antag – blocks the human apelin receptor APJ; inhibition, % at 20 µM; hit rate 0.32% among 330,000; CHO-K1 APJ beta-arrestin complementation, luminescence;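 active = inhibition above about 40% at 20 µM, limit read from the data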;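 also: cells challenged with 10 nM apelin-13 agonist together with compound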
Target sequence (P35414 whole entry, looked up): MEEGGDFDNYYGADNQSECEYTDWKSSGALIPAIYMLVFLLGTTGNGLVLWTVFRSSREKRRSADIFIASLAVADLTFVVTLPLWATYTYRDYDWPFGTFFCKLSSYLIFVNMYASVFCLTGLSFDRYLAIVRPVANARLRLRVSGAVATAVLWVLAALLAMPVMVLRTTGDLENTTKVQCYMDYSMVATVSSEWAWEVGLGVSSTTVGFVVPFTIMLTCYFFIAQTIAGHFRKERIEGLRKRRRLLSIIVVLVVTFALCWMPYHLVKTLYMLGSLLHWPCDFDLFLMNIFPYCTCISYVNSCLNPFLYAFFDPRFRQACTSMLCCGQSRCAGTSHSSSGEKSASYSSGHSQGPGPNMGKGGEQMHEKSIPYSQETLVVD
EBI2 block – EBI2 (human) antagonism; EBI2 beta-arrestin recruitment, luminescence, 7a,25-OHC stimulated; hit rate 0.81% among 360,000; inhibition, % at 5 µM; P32249; in the data active = inhibition above about 38%;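 also: enzyme fragment complementation signal reports receptor beta-arrestin coupling in cells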
CCR6 antagonist – antagonists of human CCR6 receptor; CHO-K1 CCR6 PathHunter beta-arrestin, luminescence, CCL20-stimulated; inhibition, % at 20 µM; hit rate 0.49% among 340,000; AID 493098;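 active = compounds whose inhibition of the agonist-driven luminescence signal at 20 µM reaches about 50%, limit read from the data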;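 also: cells stimulated with CCL20 at 14 nM final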
CXCR6 inh – inhibitors of human CXCR6 receptor | O00574 | CHO-K1 PathHunter CXCR6 beta-arrestin, luminescence | inhibition, % at 20 µM | hit rate 0.36% among 360,000 | AID 602244; in the data active = inhibition above about 34%, passing the limit was not always enough;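 also: antagonist mode with CXCL16 agonist at 10 nM final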
APJ agonist – APJ receptor agonism | CHO-K1 APJ PathHunter beta-arrestin, luminescence; 0% DMSO wells, 100% apelin | activation, % at 20 µM | hit rate 0.11% among 330,000 | AID 2520;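 active = activation more than six SD over the plate average, tested at 20 µM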
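Assay system: CHO-K1 cells stably expressing ProLink-tagged human APJ and arrestin–beta-gal acceptor. Compound dosing: 20 µM single point, 1% DMSO. Times: 16-18 h seeding, 90 min dark compound exposure, 60 min detection. Detection: beta-gal luminescence. Evaluation: APJ–arrestin association signal. Controls: negative DMSO alone, positive Apelin-13 at 10 nM.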
HTR2A ag – activates the mouse 5-HT2A serotonin receptor; P35363; CHO-K1 mHTR2A beta-arrestin complementation, luminescence; percent of 30 µM serotonin response; activation, % at 7.6 µM; hit rate 0.66% among 360,000; AID 624169;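 active = activation above a run cutoff, the mean activation of all tested compounds plus 3 SD, cut at about 14% in these data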
OPRM1 ag – OPRM1 agonism in mouse HTR2A counterscreen | shares compounds with HTR2A ag | U2OS OPRM1 beta-arrestin PathHunter, luminescence; DMSO 0%, DAMGO 9.3 µM 100% | activation, % at 9.3 µM | hit rate 5.3% among 2,300 | AID 624380;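 active = mean activation above the mean of DMSO-only wells plus 3 SD, cut at about 0.5% in these data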
HTR2A ag conf – confirmation of mouse HTR2A serotonin receptor agonists | shares compounds with HTR2A ag | AID 624381 | hit rate 19% among 2,300 | activation, % at 7.6 µM | CHO-K1 PathHunter beta-arrestin recruitment, luminescence; DMSO 0%, 30 µM serotonin 100%;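 active = mean activation across triplicates above the hit threshold derived in the original primary screen, cut at about 15% in these data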
Numbers stand for hits; i = inactive; nt = no result given.

SMILES	APJ antag	EBI2 block	CCR6 antagonist	CXCR6 inh	APJ agonist	HTR2A ag	OPRM1 ag	HTR2A ag conf
Cc1ccccc1CC(=O)N1CCN(S(=O)(=O)c2cccs2)CC1	i	i	i	i	i	16	i	i
O=C(CSc1cccc[n+]1[O-])Nc1cc(Cl)ccc1[N+](=O)[O-]	i	i	i	i	i	i	nt	nt
CCOc1cc(C(=O)NCC(=O)N/N=C/c2sccc2C)cc(OCC)c1OCC	i	i	i	i	i	17	i	i
Cc1cc(C(=O)COC(=O)/C=C/c2cccc(Br)c2)c(C)n1C	i	i	i	i	i	i	nt	nt
Cc1cc(C)n2nc(CNS(=O)(=O)c3ccc(C(C)(C)C)cc3)nc2n1	nt	i	nt	i	nt	22.1	i	i
O=C(NC1CCCCC1)C(c1ccncc1)n1c(=O)c(-c2cc3ccccc3[nH]2)nc2ccccc21 (stereo unspecified)	nt	i	nt	nt	nt	16	i	i
COc1ccc(Cl)cc1NC(=O)C(=O)N/N=C/c1cc(C)n(-c2ccc(C)cc2)c1C	i	i	i	i	i	17.6	i	i
COc1coc(/C=C/C(=O)O)cc1=O	i	i	i	i	i	22	i	i
COc1ccc(-n2c(C)cc(=O)[nH]c2=O)cc1	i	i	i	i	i	18	i	i
CCN1/C(=C/c2ccc3ccccc3[n+]2CCCS(=O)(=O)[O-])C=Cc2cc(C)ccc21	nt	i	i	i	nt	i	nt	nt
CN(CC(=O)Nc1ccccc1Cl)C(=O)c1ccccc1Sc1ccccc1C#N	i	i	i	i	i	i	nt	nt
CCc1nc2c3cnn(-c4cc(Cl)ccc4C)c3ncn2n1	i	i	i	i	i	16	i	i
COc1ccc(CNC(=O)c2cc3c(=O)n4ccccc4nc3n(Cc3cccnc3)c2=N)cc1	i	i	i	i	i	i	nt	nt
OCCNc1ncnc2c1c(-c1ccccc1)c(-c1ccccc1)n2Cc1ccco1	i	i	i	i	i	14.5	i	i
CC(=O)Nc1ccc(S(=O)(=O)NCCc2c[nH]c3ccc(C)cc23)cc1	i	i	i	i	i	i	nt	nt
Cc1ccc(-n2c(C)cc(/C=N/NC(N)=S)c2C)cc1	i	i	i	i	i	i	nt	nt
O=C(COC(=O)c1ccco1)Nc1ccc(N2CCOCC2)cc1	i	i	i	i	i	17	i	i
NC[C@@H]1O[C@H](C23CC4CC(CC(C4)C2)C3)Cc2c1ccc(O)c2O	nt	nt	i	i	nt	26	i	100
CCCn1c(N)c(Sc2ccc([N+](=O)[O-])cc2)c(=O)n(CCC)c1=O	i	i	i	i	i	17	i	i
O=C(N/N=C/c1ccncc1)C1CC1(c1ccccc1)c1ccccc1 (stereo unspecified)	i	i	i	i	i	i	nt	nt
COc1ccccc1C(=O)NC(=O)COC(=O)C1(C)CC1(Cl)Cl (stereo unspecified)	i	i	i	i	i	18	i	i
CCN(CC(=O)NCc1ccc(F)cc1)C(=O)c1ccc(C(=O)c2ccccc2)cc1	i	i	i	i	i	i	nt	nt
CCOc1ccc(NC(=O)C2CCN(S(=O)(=O)c3ccc4c(c3)N(C(C)=O)CCO4)CC2)cc1	i	i	i	i	i	i	nt	nt
CC(C)Cn1c(N)c(C(=O)CSc2n[nH]c(N)n2)c(=O)n(C)c1=O	i	i	i	i	i	25	i	i
CC1CCCC(NC(=O)CN2CCN(S(=O)(=O)c3ccc(Br)s3)CC2)C1C (stereo unspecified)	i	i	i	i	i	i	nt	nt
SMILES	APJ antag	EBI2 block	CCR6 antagonist	CXCR6 inh	APJ agonist	HTR2A ag	OPRM1 ag	HTR2A ag conf
Cc1ccccc1CN1CCC(n2nccc2NC(=O)CCOc2ccccc2)CC1	i	i	i	i	i	i	nt	nt
OC(c1cccc(Cl)c1)c1nc(/C=C/c2ccccc2)cs1 (stereo unspecified)	nt	i	nt	i	nt	14.8	i	i
Fc1ccc(-c2csc3ncnc(N4CCN(Cc5ccccc5)CC4)c23)cc1	i	i	i	i	i	i	nt	nt
COc1ccc2nc(SCC(=O)Nc3ccccc3)[nH]c2c1	i	i	i	i	i	18.6	i	i
N#Cc1cc([N+](=O)[O-])ccc1NC(=O)CSc1n[nH]c(=O)n1C1CC1	i	i	i	i	i	i	nt	nt
COC(=O)C1=CN(Cc2ccc(OC)c(OC)c2)C=C(C(=O)OC)C1c1ccccc1F	i	i	i	i	i	17	i	i
CCc1nc2c(OCc3c(C)noc3C)cccn2c1N(C)C(=O)c1ccccc1F	nt	i	nt	i	nt	i	nt	nt
CCOC(=O)C1=C(CS(=O)(=O)c2ccccc2)NC(=O)NC1c1ccccc1OCC (stereo unspecified)	i	i	i	i	i	17.2	i	i
CC1(C(=O)OCC(=O)NC(=O)NCc2ccccc2)CC1(Cl)Cl (stereo unspecified)	i	i	i	i	i	i	nt	nt
COc1ccc(CCn2c3c(c(=O)[nH]c2=O)C(NC(=O)c2cccs2)(C(F)(F)F)C(=O)N3)cc1OC (stereo unspecified)	i	i	i	i	i	15	i	i
CC(C)(C)c1ccc(C(=O)NNC(=S)NC(=O)c2cccnc2)cc1	i	i	i	i	i	i	nt	nt
CCC(=O)Nc1nc2c(s1)COc1ccccc1-2	i	i	i	i	i	18	i	i
Cc1cc(C)n2nc(SCC(=O)N(CCC#N)c3ccc(F)cc3)nc2n1	i	i	i	i	i	i	nt	nt
COc1ccc(C(=O)C2CCCN(Cc3ccc4c(c3)OCCO4)C2)cc1F (stereo unspecified)	i	i	i	i	i	i	nt	nt
CCOC(=O)C1=CCN(S(=O)(=O)c2ccccc2C)C1c1ccc(Cl)c(Cl)c1 (stereo unspecified)	nt	i	nt	i	nt	i	nt	nt
CC(C)(C)c1ccc(Cc2n[nH]c(=S)[nH]c2=O)cc1	i	i	i	i	i	15	i	i
OCCNc1ncnc2c1ncn2[C@H]1CN(Cc2ccncc2)C[C@@H](CO)O1	nt	i	nt	i	nt	15.3	nt	i

Assay outcomes deposited in PubChem by several laboratories.
